Source: ChEMBL document CHEMBL5724801, “EUbOPEN Chemogenomics Library - Multiplex” (2024)
Values joined by “and” are separate entries in the source; they are usually repeats but may differ in a detail not shown here. Identical values can stand only once.

System: Fibroblast
Assay: Multiplex assay against human fibroblast
Type: toxicity, cell-based
In short: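 Hoechst33342, BioTracker Green Microtubule Cytoskeleton Dye, MitoTracker Red and Annexin V Alexa Fluor 680 were added to live cells at seeding, and imaging on a CQ1 microscope at 37°C and 5% CO2 followed compound addition. Gating by CellPathfinder machine learning separated cells into Hoechst high-intensity objects or normal cells, then normal cells into healthy, pyknosed or fragmented nuclei, then pyknosed cells into mitotic or apoptotic. Per cents of healthy-nucleus cells are reported for the tubulin, mitochondrial-mass and membrane-permeability phenotypes.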

[1] = 12 h, 1 µM, compound concentration 1 uM
[2] = 12 h, 10 µM, compound concentration 10 uM
[3] = 24 h, 1 µM, compound concentration 1 uM
[4] = 24 h, 10 µM, compound concentration 10 uM
[5] = 48 h, 1 µM, compound concentration 1 uM
[6] = 48 h, 10 µM, compound concentration 10 uM

`COc1ccc(-n2c(C)c([N+](=O)[O-])c3ccc(O)cc32)cc1` was tested, and the “Population Apoptotic (%)” value [1] was 18% and 14.29%, the “Population Fragmented Nuclei (%)” value [1] was 8.91% and 3.57% and the “Population Healthy Nuclei (%)” value [1] was 66.34% and 79.76%. For the same molecule, the “Population Hoechst High Intensity Objects (%)” value [1] was 0%, the “Population Membrane Permeable-Phenotype (%)” value [1] was 5.97% and 4.48% and the “Population Mitochondria Different-Phenotype (%)” value [1] was 7.46%. The “Population Mitotic Cells (%)” value [1] was 82% and 85.71%, the “Population Normal (%)” value [1] was 100% and the “Population Pyknosed Nuclei (%)” value [1] was 24.75% and 16.67%. The “Population Tubulin-Different-Phenotype (%)” value [1] was 13.43% and 18.66%, the “Total Cell Count” value [1] was 202 and 168 and the “Population Apoptotic (%)” value [2] was 17.65% and 23.08%. For the same molecule, the “Population Fragmented Nuclei (%)” value [2] was 6.97% and 4.59%, the “Population Healthy Nuclei (%)” value [2] was 67.66% and 77.52% and the “Population Hoechst High Intensity Objects (%)” value [2] was 0%. The “Population Membrane Permeable-Phenotype (%)” value [2] was 5.15% and 4.73%, the “Population Mitochondria Different-Phenotype (%)” value [2] was 6.62% and 11.24% and the “Population Mitotic Cells (%)” value [2] was 82.35% and 76.92%. For the same molecule, the “Population Normal (%)” value [2] was 100%, the “Population Pyknosed Nuclei (%)” value [2] was 25.37% and 17.89% and the “Population Tubulin-Different-Phenotype (%)” value [2] was 14.71% and 28.4%. The “Total Cell Count” value [2] was 201 and 218, the “Population Apoptotic (%)” value [3] was 9.52% and 17.86% and the “Population Fragmented Nuclei (%)” value [3] was 11.01% and 2.84%. The “Population Healthy Nuclei (%)” value [3] was 69.72% and 81.25%, the “Population Hoechst High Intensity Objects (%)” value [3] was 0% and the “Population Membrane Permeable-Phenotype (%)” value [3] was 4.61% and 4.2%. For the same molecule, the “Population Mitochondria Different-Phenotype (%)” value [3] was 3.29% and 5.59%, the “Population Mitotic Cells (%)” value [3] was 90.48% and 82.14% and the “Population Normal (%)” value [3] was 100%. The “Population Pyknosed Nuclei (%)” value [3] was 19.27% and 15.91%, the “Population Tubulin-Different-Phenotype (%)” value [3] was 10.53% and 19.58% and the “Total Cell Count” value [3] was 218 and 176. The “Population Apoptotic (%)” value [4] was 15.38% and 16.67%, the “Population Fragmented Nuclei (%)” value [4] was 4.88% and 5% and the “Population Healthy Nuclei (%)” value [4] was 76.1% and 84.09%. The “Population Hoechst High Intensity Objects (%)” value [4] was 0%, the “Population Membrane Permeable-Phenotype (%)” value [4] was 3.85% and 2.7% and the “Population Mitochondria Different-Phenotype (%)” value [4] was 8.33% and 6.49%. For the same molecule, the “Population Mitotic Cells (%)” value [4] was 84.62% and 83.33%, the “Population Normal (%)” value [4] was 100% and the “Population Pyknosed Nuclei (%)” value [4] was 19.02% and 10.91%. For the same molecule, the “Population Tubulin-Different-Phenotype (%)” value [4] was 15.38% and 20.54%, the “Total Cell Count” value [4] was 205 and 220 and the “Population Apoptotic (%)” value [5] was 26.32% and 22.22%. The “Population Fragmented Nuclei (%)” value [5] was 9.8% and 4.74%, the “Population Healthy Nuclei (%)” value [5] was 82.45% and 85.79% and the “Population Hoechst High Intensity Objects (%)” value [5] was 0%. The “Population Membrane Permeable-Phenotype (%)” value [5] was 0% and 1.84%, the “Population Mitochondria Different-Phenotype (%)” value [5] was 9.41% and 2.45% and the “Population Mitotic Cells (%)” value [5] was 73.68% and 77.78%. For the same molecule, the “Population Normal (%)” value [5] was 100%, the “Population Pyknosed Nuclei (%)” value [5] was 7.76% and 9.47% and the “Total Cell Count” value [5] was 245 and 190. For the same molecule, the “Population Apoptotic (%)” value [6] was 28.57% and 38.89%, the “Population Fragmented Nuclei (%)” value [6] was 7.73% and 4.61% and the “Population Healthy Nuclei (%)” value [6] was 85.51% and 78.8%. For the same molecule, the “Population Hoechst High Intensity Objects (%)” value [6] was 0%, the “Population Membrane Permeable-Phenotype (%)” value [6] was 3.39% and 7.02% and the “Population Mitochondria Different-Phenotype (%)” value [6] was 10.17% and 5.85%. The “Population Mitotic Cells (%)” value [6] was 71.43% and 61.11%, the “Population Normal (%)” value [6] was 100% and the “Population Pyknosed Nuclei (%)” value [6] was 6.76% and 16.59%. The “Population Tubulin-Different-Phenotype (%)” value [6] was 10.17% and 28.07% and the “Total Cell Count” value [6] was 207 and 217.

With `COc1cc(C(=O)N(CCCc2ccccc2)Cc2ccc(CC(=O)O)cc2)cc(OC)c1C` the “Population Apoptotic (%)” value [1] was 63% and 42%, the “Population Fragmented Nuclei (%)” value [1] was 14% and 37% and the “Population Healthy Nuclei (%)” value [1] was 73% and 45%. For the same molecule, the “Population Hoechst High Intensity Objects (%)” value [1] was 2% and 4%, the “Population Membrane Permeable-Phenotype (%)” value [1] was 0% and 11% and the “Population Mitochondria Different-Phenotype (%)” value [1] was 0% and 5%. The “Population Mitotic Cells (%)” value [1] was 36% and 57%, the “Population Normal (%)” value [1] was 97% and 95% and the “Population Pyknosed Nuclei (%)” value [1] was 12% and 16%. For the same molecule, the “Population Tubulin-Different-Phenotype (%)” value [1] was 15% and 36%, the “Total Cell Count” value [1] was 160 and 176 and the “Population Apoptotic (%)” value [2] was 41% and 45%. The “Population Fragmented Nuclei (%)” value [2] was 16% and 25%, the “Population Healthy Nuclei (%)” value [2] was 70% and 61% and the “Population Hoechst High Intensity Objects (%)” value [2] was 2% and 4%. For the same molecule, the “Population Membrane Permeable-Phenotype (%)” value [2] was 0% and 7%, the “Population Mitochondria Different-Phenotype (%)” value [2] was 5% and 4% and the “Population Mitotic Cells (%)” value [2] was 58% and 54%. For the same molecule, the “Population Normal (%)” value [2] was 97% and 95%, the “Population Pyknosed Nuclei (%)” value [2] was 12% and 13% and the “Population Tubulin-Different-Phenotype (%)” value [2] was 28% and 47%. The “Total Cell Count” value [2] was 197 and 181, the “Population Apoptotic (%)” value [3] was 68% and 52% and the “Population Healthy Nuclei (%)” value [3] was 77% and 41%. For the same molecule, the “Population Hoechst High Intensity Objects (%)” value [3] was 1% and 4%, the “Population Membrane Permeable-Phenotype (%)” value [3] was 0% and 1% and the “Population Mitochondria Different-Phenotype (%)” value [3] was 0% and 6%. The “Population Mitotic Cells (%)” value [3] was 31% and 48%, the “Population Normal (%)” value [3] was 98% and 95% and the “Population Pyknosed Nuclei (%)” value [3] was 10% and 13%. The “Population Tubulin-Different-Phenotype (%)” value [3] was 13% and 28%, the “Total Cell Count” value [3] was 156 and 189 and the “Population Apoptotic (%)” value [4] was 55% and 40%. The “Population Fragmented Nuclei (%)” value [4] was 12% and 25%, the “Population Healthy Nuclei (%)” value [4] was 76% and 61% and the “Population Hoechst High Intensity Objects (%)” value [4] was 1% and 4%. The “Population Membrane Permeable-Phenotype (%)” value [4] was 1% and 5%, the “Population Mitochondria Different-Phenotype (%)” value [4] was 6% and 0% and the “Population Mitotic Cells (%)” value [4] was 45% and 59%. The “Population Normal (%)” value [4] was 98% and 96%, the “Population Pyknosed Nuclei (%)” value [4] was 10% and 13% and the “Population Tubulin-Different-Phenotype (%)” value [4] was 25% and 41%. For the same molecule, the “Total Cell Count” value [4] was 192 and 175, the “Population Apoptotic (%)” value [5] was 90% and 52% and the “Population Fragmented Nuclei (%)” value [5] was 21% and 50%. The “Population Healthy Nuclei (%)” value [5] was 72% and 41%, the “Population Hoechst High Intensity Objects (%)” value [5] was 1% and 2% and the “Population Membrane Permeable-Phenotype (%)” value [5] was 0% and 3%. The “Population Mitochondria Different-Phenotype (%)” value [5] was 0% and 9%, the “Population Normal (%)” value [5] was 98% and 97% and the “Population Pyknosed Nuclei (%)” value [5] was 6% and 8%. For the same molecule, the “Population Tubulin-Different-Phenotype (%)” value [5] was 17% and 40%, the “Total Cell Count” value [5] was 168 and 211 and the “Population Apoptotic (%)” value [6] was 77% and 58%. The “Population Fragmented Nuclei (%)” value [6] was 25% and 38%, the “Population Healthy Nuclei (%)” value [6] was 65% and 54% and the “Population Hoechst High Intensity Objects (%)” value [6] was 2% and 5%. The “Population Membrane Permeable-Phenotype (%)” value [6] was 1% and 5%, the “Population Mitochondria Different-Phenotype (%)” value [6] was 5% and 3% and the “Population Mitotic Cells (%)” value [6] was 22% and 41%. The “Population Normal (%)” value [6] was 97% and 94%, the “Population Pyknosed Nuclei (%)” value [6] was 9% and 6% and the “Population Tubulin-Different-Phenotype (%)” value [6] was 32% and 46%. For the same molecule, the “Total Cell Count” value [6] was 195 and 187.
